# Reference: ChEMBL document CHEMBL1649418, “Pyrimidine derivatives as potent and selective A3 adenosine receptor antagonists” (J Med Chem, 2011)
# Key:
# Format in all cases: cell-based
# Adenosine receptor A2a = Adenosine receptor A2a (Homo sapiens, UniProt P29274); assay: Displacement of [3H][…] from human adenosine A2A receptor expressed in human HeLa cells at 0.1 uM by liquid scintillation counting
# Procedure, shortened: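 Nonspecific binding was defined with 50 μM NECA. Filters were washed four times with ice-cold buffer, then counted by scintillation. Ki (Cheng–Prusoff) is mean ± SEM, n=3; % displacement at 0.1 μM is n=2.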
# [1] = molecular target: T1, Adenosine receptor A1 (Homo sapiens) (UniProt P30542); assay: Displacement of [3H]DPCPX from human adenosine A1 receptor expressed in CHO cells at 0.1 uM by liquid scintillation counting
# T1 sequence (whole entry): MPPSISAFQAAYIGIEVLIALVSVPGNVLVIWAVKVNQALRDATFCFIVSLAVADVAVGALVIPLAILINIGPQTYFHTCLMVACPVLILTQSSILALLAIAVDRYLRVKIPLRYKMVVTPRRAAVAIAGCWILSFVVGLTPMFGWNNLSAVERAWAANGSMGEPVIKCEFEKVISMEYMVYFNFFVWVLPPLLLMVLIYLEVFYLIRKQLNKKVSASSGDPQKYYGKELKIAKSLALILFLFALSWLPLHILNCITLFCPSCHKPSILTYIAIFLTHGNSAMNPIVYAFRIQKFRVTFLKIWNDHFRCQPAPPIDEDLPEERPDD
# Procedure, shortened: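 Transfected CHO cell membranes (15 μg) were incubated with [3H]DPCPX at 25 °C for 60 min, with six test concentrations from 0.1 nM to 1 μM. Nonspecific binding was defined with 10 μM R-PIA. Filters were washed four times with ice-cold buffer before scintillation counting. Ki (Cheng–Prusoff) is mean ± SEM, n=3; % displacement at 0.1 μM is n=2.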
# [2] = molecular target: T2, Adenosine receptor A2b (Homo sapiens) (UniProt P29275); assay: Displacement of [3H]DPCPX from human adenosine A2B receptor expressed in HEK293 cells at 0.1 uM by liquid scintillation counting
# T2 sequence (whole entry): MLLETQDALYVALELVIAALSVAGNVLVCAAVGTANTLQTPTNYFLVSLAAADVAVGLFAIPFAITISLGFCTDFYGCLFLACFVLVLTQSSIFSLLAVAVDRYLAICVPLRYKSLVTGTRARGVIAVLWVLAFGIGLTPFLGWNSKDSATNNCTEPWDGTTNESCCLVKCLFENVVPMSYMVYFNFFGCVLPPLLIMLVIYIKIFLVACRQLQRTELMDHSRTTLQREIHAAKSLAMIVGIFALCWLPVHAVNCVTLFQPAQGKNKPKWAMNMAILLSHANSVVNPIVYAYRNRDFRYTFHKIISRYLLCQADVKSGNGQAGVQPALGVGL
# Procedure, shortened: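 HEK-293 membranes (18 μg) were incubated with [3H]DPCPX (35 nM) at 25 °C for 30 min, with six concentrations from 0.1 nM to 1 μM. Nonspecific binding was defined with 400 μM NECA. Filters were washed six times with ice-cold buffer and counted by scintillation. Ki (Cheng–Prusoff) is mean ± SEM, n=3; % displacement at 0.1 μM is n=2.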
# [3] = molecular target: T3, Adenosine receptor A3 (Homo sapiens) (UniProt P0DMS8); assay: Displacement of [3H]NECA from human adenosine A3 receptor expressed in human HeLa cells at 0.1 uM by liquid scintillation counting
# T3 sequence (whole entry): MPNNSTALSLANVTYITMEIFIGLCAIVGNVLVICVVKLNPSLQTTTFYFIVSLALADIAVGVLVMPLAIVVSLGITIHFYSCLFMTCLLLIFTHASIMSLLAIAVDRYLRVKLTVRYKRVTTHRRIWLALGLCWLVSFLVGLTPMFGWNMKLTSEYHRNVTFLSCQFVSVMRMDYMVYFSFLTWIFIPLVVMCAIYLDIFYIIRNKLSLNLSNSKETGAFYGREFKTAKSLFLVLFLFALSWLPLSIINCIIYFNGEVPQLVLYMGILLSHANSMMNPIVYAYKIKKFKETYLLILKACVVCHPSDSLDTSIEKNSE
# Procedure, shortened: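 HeLa membranes (90 μg) carrying hA3AR were incubated with [3H]NECA (30 nM) at 25 °C for 180 min, with six concentrations from 0.1 nM to 1 μM. Nonspecific binding was defined with 100 μM R-PIA. Filters were washed six times and counted by scintillation. Ki (Cheng–Prusoff) is mean ± SEM, n=3; % displacement at 0.1 μM is n=2.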
# Sequence of Adenosine receptor A2a (P29274 whole entry): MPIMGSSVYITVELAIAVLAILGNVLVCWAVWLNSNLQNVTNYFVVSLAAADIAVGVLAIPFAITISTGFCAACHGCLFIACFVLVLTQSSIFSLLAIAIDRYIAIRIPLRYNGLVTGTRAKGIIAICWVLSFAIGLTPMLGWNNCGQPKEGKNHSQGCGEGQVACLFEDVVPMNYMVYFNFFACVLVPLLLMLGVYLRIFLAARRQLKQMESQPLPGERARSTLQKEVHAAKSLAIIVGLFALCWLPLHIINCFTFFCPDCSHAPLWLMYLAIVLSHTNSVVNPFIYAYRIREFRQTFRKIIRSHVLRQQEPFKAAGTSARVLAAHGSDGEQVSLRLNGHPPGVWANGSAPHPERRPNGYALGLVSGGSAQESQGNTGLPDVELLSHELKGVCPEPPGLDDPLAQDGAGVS
SMILES,inhibition (Adenosine receptor A2a) [%],inhibition [1] [%],inhibition [2] [%],inhibition [3] [%]
CCC(=O)Nc1nc(-c2ccccc2OC)cc(-c2ccccc2OC)n1,13,21,2,22
CC(=O)Nc1nc(-c2ccoc2)cc(-c2ccoc2)n1,1,1,1,1
CSc1ccc(-c2cc(-c3ccc(SC)cc3)nc(NC(C)=O)n2)cc1,1,1,2,14
CCCC(=O)Nc1nc(-c2ccc(OC)cc2)cc(-c2ccc(OC)cc2)n1,24,2,9,15
CCC(=O)Nc1nc(-c2ccc(OC)cc2)cc(-c2ccc(OC)cc2)n1,1,2,8,13
CCC(=O)Nc1nc(-c2ccc(Cl)cc2)cc(-c2ccc(Cl)cc2)n1,11,1,2,14
CCCC(=O)Nc1cc(-c2ccc(SC)cc2)nc(-c2ccc(SC)cc2)n1,2,3,1,12
CC(=O)Nc1nc(-c2ccc(Cl)cc2)cc(-c2ccc(Cl)cc2)n1,2,2,1,1
CC(=O)Nc1nc(-c2cccs2)cc(-c2cccs2)n1,5,2,3,21
CCCC(=O)Nc1cc(/C=C/c2ccccc2)nc(/C=C/c2ccccc2)n1,1,1,8,25
CCC(=O)Nc1nc(-c2ccc(OC)cc2OC)cc(-c2ccc(OC)cc2OC)n1,14,3,3,17

# The next lines start with the values.
inhibition (Adenosine receptor A2a) [%],inhibition [1] [%],inhibition [2] [%],inhibition [3] [%],SMILES
16,14,15,1,CCCC(=O)Nc1nc(-c2ccc(OC)cc2OC)cc(-c2ccc(OC)cc2OC)n1
11,17,6,13,CC(=O)Nc1nc(-c2ccccc2)cc(-c2ccccc2)n1
12,2,9,2,CCC(=O)Nc1nc(-c2ccc(C(F)(F)F)cc2)cc(-c2ccc(C(F)(F)F)cc2)n1
2,1,13,2,CCCC(=O)Nc1nc(-c2ccc(C(F)(F)F)cc2)cc(-c2ccc(C(F)(F)F)cc2)n1
3,1,2,12,CCCC(=O)Nc1nc(/C=C/c2ccccc2)cc(/C=C/c2ccccc2)n1
25,24,2,21,CCC(=O)Nc1nc(-c2cccs2)cc(-c2cccs2)n1
2,1,1,9,COc1ccc(-c2cc(-c3ccc(OC)cc3OC)nc(NC(C)=O)n2)c(OC)c1
1,2,2,10,CC(=O)Nc1nc(-c2ccc(C(F)(F)F)cc2)cc(-c2ccc(C(F)(F)F)cc2)n1
5,18,2,27,CCCC(=O)Nc1nc(-c2ccc(F)cc2)cc(-c2ccc(F)cc2)n1
3,1,1,17,CCCC(=O)Nc1nc(-c2ccc(Cl)cc2)cc(-c2ccc(Cl)cc2)n1
15,1,1,4,CC(=O)Nc1nc(/C=C/c2ccccc2)cc(/C=C/c2ccccc2)n1
17,3,8,12,CCC(=O)Nc1cc(-c2ccc(C(F)(F)F)cc2)nc(-c2ccc(C(F)(F)F)cc2)n1
